Experimental data: ChEMBL document CHEMBL4261600 (Eur J Med Chem, 2018)

Assays:
[1] = Half life in beagle dog at 2 mg/kg, iv by LC-MS/MS analysis; assay type: ADME, organism-based, Canis lupus familiaris; conditions: in vivo
[2] = tested on: Mast/stem cell growth factor receptor Kit (Homo sapiens), P10721 [A829P]; experiment: Binding affinity to human partial length KIT A829P mutant (I571 to D952 residues) expressed in mammalian expression system assessed as remaining unbound target protein level at 1000 nM by Kinomescan method relative to control
In short: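 KINOMEscan competition-binding profiling across the panel of 468 kinases and mutants, with inhibitor tested at 1 μM. Binding is expressed as percent of control, with DMSO as the reference control.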

[3] = Tmax in mouse at 3 mg/kg, iv by LC-MS/MS analysis; assay type: ADME, organism-based; conditions: in vivo
[4] = target: RAC-gamma serine/threonine-protein kinase (Homo sapiens) (UniProt Q9Y243); experiment: Binding affinity to wild-type human partial length AKT3 expressed in bacterial expression system assessed as remaining unbound target protein level at 1000 nM by Kinomescan method relative to control
Sequence of RAC-gamma serine/threonine-protein kinase (Homo sapiens) (Q9Y243 whole entry): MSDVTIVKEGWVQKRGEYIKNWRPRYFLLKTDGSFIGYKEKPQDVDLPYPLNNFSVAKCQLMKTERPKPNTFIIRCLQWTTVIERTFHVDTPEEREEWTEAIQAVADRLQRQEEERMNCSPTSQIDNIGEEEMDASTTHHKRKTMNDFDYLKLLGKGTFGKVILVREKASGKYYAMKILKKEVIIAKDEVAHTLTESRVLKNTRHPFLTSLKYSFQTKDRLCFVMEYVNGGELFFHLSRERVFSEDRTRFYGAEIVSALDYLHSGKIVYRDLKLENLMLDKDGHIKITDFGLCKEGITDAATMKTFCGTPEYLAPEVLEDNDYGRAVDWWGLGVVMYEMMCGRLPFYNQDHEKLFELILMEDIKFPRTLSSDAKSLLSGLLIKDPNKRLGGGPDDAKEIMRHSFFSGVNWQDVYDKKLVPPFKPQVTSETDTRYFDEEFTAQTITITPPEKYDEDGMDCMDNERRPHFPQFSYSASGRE
In short: (§1)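 Profiled in a KINOMEscan binding panel with the inhibitor at a single concentration of 1 μM. Binding to each kinase was read out as percent of control, relative to a DMSO control. Strong binders were defined as those with a percent control value below 1.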

[5] = tested on: A-375; experiment: Antiproliferative activity against human A375 cells after 72 hrs by Celltiter-Glo assay; assay type: functional; conditions: A-375, 72 h
In short: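 Cells seeded at 3000/well in 96-well plates, exposed to serially diluted compound for 72 h at 37 °C, 5% CO2. Viability read by CellTiter-Glo luminescence and normalized to DMSO control. GI50 derived from curve fit, mean of three independent measurements. Culture media: DMEM/10% FBS for adherent lines; IMDM for MV4-11 and MEC-1/2; RPMI 1640 for suspension lines and CHL.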

[6] = target: cGMP-dependent protein kinase 1 (Homo sapiens) (UniProt Q13976); experiment: Binding affinity to wild-type human partial length PRKG1 (L339 to F686 residues) expressed in bacterial expression system assessed as remaining unbound target protein level at 1000 nM by Kinomescan method relative to control
[7] = target: Tyrosine-protein kinase JAK3 (Homo sapiens) (UniProt P52333); experiment: Binding affinity to wild-type human partial length JAK3 JH1 catalytic domain (I781 to S1124 residues) expressed in mammalian expression system assessed as remaining unbound target protein level at 1000 nM by Kinomescan method relative to control
Sequence of Tyrosine-protein kinase JAK3 (Homo sapiens) (P52333 whole entry, the tested form may be a part): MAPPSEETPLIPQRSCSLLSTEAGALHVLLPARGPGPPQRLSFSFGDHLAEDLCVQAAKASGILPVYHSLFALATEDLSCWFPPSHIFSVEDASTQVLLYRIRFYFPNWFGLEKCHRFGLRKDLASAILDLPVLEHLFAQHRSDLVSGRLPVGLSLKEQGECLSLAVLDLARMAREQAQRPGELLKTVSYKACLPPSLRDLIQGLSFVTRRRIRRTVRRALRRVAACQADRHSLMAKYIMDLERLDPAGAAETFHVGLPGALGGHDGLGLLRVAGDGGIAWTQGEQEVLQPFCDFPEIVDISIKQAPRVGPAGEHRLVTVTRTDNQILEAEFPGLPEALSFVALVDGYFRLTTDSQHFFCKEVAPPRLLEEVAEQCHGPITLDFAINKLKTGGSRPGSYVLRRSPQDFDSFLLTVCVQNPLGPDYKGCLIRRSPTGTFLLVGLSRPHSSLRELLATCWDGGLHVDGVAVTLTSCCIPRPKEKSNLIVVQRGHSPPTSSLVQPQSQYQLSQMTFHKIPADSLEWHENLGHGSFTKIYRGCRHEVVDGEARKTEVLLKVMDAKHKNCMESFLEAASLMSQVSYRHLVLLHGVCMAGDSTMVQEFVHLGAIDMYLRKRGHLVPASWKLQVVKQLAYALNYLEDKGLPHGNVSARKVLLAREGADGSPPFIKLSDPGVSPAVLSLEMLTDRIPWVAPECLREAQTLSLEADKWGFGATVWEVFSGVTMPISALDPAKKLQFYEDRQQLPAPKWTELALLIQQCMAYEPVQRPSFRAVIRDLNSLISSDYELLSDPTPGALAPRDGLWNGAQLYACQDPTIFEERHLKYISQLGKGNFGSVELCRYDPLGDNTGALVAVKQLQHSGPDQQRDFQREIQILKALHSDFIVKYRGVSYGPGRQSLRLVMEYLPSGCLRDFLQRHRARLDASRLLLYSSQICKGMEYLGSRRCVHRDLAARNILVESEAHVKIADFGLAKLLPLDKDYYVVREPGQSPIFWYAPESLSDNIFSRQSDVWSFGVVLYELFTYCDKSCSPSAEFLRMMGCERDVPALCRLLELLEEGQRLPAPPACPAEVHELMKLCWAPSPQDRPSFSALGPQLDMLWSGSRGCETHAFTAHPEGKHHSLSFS

[8] = target: Cyclin-dependent kinase 17 (Homo sapiens) (UniProt Q00537); experiment: Binding affinity to wild-type human full length PCTK2 (M1 to F523 residues) expressed in bacterial expression system assessed as remaining unbound target protein level at 1000 nM by Kinomescan method relative to control
Sequence of Cyclin-dependent kinase 17 (Homo sapiens) (Q00537 whole entry, looked up, the tested form may be a part): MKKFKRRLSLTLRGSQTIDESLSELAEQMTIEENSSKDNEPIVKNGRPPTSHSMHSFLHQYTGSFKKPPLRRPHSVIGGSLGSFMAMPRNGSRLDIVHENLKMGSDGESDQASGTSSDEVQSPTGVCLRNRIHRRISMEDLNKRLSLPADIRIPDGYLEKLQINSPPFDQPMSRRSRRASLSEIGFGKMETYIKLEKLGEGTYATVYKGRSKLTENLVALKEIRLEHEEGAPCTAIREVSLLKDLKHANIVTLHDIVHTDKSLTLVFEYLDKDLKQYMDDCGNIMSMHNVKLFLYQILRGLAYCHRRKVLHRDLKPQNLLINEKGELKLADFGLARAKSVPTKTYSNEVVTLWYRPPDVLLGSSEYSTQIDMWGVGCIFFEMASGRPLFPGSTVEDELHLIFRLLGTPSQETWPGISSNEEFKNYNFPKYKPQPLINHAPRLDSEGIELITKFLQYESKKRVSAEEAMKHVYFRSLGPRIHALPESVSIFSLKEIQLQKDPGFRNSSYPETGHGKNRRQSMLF
In short: (§2)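 KINOMEscan competition binding profile across a panel of 468 kinases and mutants, with the inhibitor tested at a single concentration of 1 μM. Binding is reported as percent of control, meaning signal relative to a DMSO control.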

[9] = target: Bone morphogenetic protein receptor type-2 (Homo sapiens) (UniProt Q13873); experiment: Binding affinity to wild-type human partial length BMPR2 (R179 to Q526 residues) expressed in mammalian expression system assessed as remaining unbound target protein level at 1000 nM by Kinomescan method relative to control; in short: as §1
[10] = target: Cytoplasmic tyrosine-protein kinase BMX (Homo sapiens) (UniProt P51813); experiment: Binding affinity to wild-type human full length BMX (M1 to H675 residues) expressed in bacterial expression system assessed as remaining unbound target protein level at 1000 nM by Kinomescan method relative to control
In short: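 Single-point competition binding screen across a panel of 468 kinases and mutants, with the inhibitor at 1 μM. Binding is read out as percent of a DMSO control, and targets below 1 percent control were classed as strong binders.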

[11] = target: Dual specificity mitogen-activated protein kinase kinase 4 (Homo sapiens) (UniProt P45985); experiment: Binding affinity to wild-type human partial length MEK4 (S84 to D399 residues) expressed in mammalian expression system assessed as remaining unbound target protein level at 1000 nM by Kinomescan method relative to control
In short: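 KINOMEscan binding panel of 468 kinases/mutants. Inhibitor was tested at a single concentration of 1 μM. Binding is reported as percent of control, defined relative to a DMSO control.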

[12] = Tmax in beagle dog at 10 mg/kg, po by LC-MS/MS analysis; assay type: ADME, organism-based, Canis lupus familiaris; conditions: in vivo
[13] = organism: Homo sapiens; experiment: Selectivity ratio of IC50 for recombinant full length His/GST-tagged human CDK5/p25 to IC50 for recombinant full length His-tagged human CDK9/CyclinT1
[14] = target: Homeodomain-interacting protein kinase 1 (Homo sapiens) (UniProt Q86Z02); experiment: Binding affinity to wild-type human partial length HIPK1 (M146 to I555 residues) expressed in mammalian expression system assessed as remaining unbound target protein level at 1000 nM by Kinomescan method relative to control
Sequence of Homeodomain-interacting protein kinase 1 (Homo sapiens) (Q86Z02 whole entry, looked up, the tested form may be a part): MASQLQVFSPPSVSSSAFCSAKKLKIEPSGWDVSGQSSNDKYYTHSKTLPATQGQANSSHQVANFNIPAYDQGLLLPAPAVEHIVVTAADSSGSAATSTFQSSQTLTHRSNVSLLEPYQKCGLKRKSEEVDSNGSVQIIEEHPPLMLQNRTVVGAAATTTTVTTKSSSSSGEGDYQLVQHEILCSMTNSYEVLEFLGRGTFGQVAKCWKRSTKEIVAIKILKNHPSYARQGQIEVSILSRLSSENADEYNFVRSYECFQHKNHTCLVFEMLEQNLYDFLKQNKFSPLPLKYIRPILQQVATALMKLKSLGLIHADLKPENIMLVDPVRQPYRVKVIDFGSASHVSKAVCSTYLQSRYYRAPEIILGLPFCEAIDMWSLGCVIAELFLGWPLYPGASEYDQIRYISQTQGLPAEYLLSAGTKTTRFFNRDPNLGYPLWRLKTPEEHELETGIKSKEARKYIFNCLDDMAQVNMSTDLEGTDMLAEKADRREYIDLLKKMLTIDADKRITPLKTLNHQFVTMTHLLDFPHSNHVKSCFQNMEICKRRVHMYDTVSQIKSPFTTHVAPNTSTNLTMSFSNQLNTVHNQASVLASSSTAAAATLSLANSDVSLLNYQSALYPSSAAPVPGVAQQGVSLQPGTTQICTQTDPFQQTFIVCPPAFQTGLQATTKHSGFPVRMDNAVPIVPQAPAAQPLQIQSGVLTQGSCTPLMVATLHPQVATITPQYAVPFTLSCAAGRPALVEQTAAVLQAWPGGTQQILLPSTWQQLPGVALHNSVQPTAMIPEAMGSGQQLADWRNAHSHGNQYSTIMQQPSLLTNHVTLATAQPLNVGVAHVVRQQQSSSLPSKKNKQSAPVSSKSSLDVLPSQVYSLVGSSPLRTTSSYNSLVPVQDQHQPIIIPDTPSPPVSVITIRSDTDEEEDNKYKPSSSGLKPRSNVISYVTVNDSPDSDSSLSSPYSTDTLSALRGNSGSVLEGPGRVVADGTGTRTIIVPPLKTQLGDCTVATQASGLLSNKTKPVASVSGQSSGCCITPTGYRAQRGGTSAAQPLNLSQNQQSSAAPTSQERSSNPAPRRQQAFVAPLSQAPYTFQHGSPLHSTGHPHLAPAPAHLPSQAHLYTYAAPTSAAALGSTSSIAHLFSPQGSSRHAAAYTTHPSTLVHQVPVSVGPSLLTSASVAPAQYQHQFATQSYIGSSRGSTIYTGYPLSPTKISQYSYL

[15] = target: Serine/threonine-protein kinase PAK 2 (Homo sapiens) (UniProt Q13177); experiment: Binding affinity to wild-type human partial length PAK2 (P151 to R525 residues) expressed in bacterial expression system assessed as remaining unbound target protein level at 1000 nM by Kinomescan method relative to control
[16] = target: Serine/threonine-protein kinase Nek11 (Homo sapiens) (UniProt Q8NG66); experiment: Binding affinity to wild-type human partial length NEK11 (M1 to E313 residues) expressed in mammalian expression system assessed as remaining unbound target protein level at 1000 nM by Kinomescan method relative to control
Sequence of Serine/threonine-protein kinase Nek11 (Homo sapiens) (Q8NG66 whole entry, the tested form may be a part, canonical isoform): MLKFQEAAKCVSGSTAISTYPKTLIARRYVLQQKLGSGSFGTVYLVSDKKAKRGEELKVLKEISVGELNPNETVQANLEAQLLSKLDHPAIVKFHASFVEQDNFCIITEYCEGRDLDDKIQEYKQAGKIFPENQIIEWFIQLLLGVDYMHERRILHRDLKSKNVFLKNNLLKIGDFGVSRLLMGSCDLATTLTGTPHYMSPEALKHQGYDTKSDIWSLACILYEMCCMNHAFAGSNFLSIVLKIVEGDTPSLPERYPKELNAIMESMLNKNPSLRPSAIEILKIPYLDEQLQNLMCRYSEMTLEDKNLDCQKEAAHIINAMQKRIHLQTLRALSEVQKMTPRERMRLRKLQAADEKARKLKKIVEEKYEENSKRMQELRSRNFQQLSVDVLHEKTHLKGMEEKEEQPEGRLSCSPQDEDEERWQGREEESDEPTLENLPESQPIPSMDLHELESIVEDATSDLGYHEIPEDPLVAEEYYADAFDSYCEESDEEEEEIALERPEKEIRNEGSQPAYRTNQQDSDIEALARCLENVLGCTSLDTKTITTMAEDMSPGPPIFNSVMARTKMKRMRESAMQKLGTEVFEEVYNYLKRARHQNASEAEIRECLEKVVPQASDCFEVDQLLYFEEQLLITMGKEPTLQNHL

[17] = target: Casein kinase I isoform gamma-2 (Homo sapiens) (UniProt P78368); experiment: Binding affinity to wild-type human full length CSNK1G2 (M1 to K415 residues) expressed in bacterial expression system assessed as remaining unbound target protein level at 1000 nM by Kinomescan method relative to control
Sequence of Casein kinase I isoform gamma-2 (Homo sapiens) (P78368 whole entry, looked up, the tested form may be a part, canonical isoform): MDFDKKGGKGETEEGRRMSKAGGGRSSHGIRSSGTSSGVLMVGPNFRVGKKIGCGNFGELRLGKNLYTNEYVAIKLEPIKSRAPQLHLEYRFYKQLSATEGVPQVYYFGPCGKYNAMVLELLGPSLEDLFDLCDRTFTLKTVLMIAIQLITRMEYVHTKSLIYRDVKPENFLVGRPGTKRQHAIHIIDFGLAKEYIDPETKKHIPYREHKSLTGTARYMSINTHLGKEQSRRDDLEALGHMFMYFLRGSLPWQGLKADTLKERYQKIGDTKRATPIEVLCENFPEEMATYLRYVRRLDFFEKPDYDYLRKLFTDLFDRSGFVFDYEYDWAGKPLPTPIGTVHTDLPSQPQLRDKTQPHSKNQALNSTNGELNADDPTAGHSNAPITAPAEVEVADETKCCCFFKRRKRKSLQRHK
In short: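 KINOMEscan competitive binding profile at 1 μM inhibitor. Remaining target binding reported as percent of DMSO control.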

[18] = tested on: ALK tyrosine kinase receptor (Homo sapiens), Q9UM73 [L1196M]; experiment: Binding affinity to wild-type human partial length ALK L1196M mutant (I1088 to E1409 residues) expressed in mammalian expression system assessed as remaining unbound target protein level at 1000 nM by Kinomescan method relative to control; in short: as §1
[19] = Half life in mouse at 10 mg/kg, po by LC-MS/MS analysis; assay type: ADME, organism-based; conditions: in vivo
[20] = target: Dual specificity tyrosine-phosphorylation-regulated kinase 1B (Homo sapiens) (UniProt Q9Y463); experiment: Binding affinity to wild-type human full length DYRK1B (M1 to S629 residues) expressed in bacterial expression system assessed as remaining unbound target protein level at 1000 nM by Kinomescan method relative to control; in short: as §2
Sequence of Dual specificity tyrosine-phosphorylation-regulated kinase 1B (Homo sapiens) (Q9Y463 whole entry, looked up, the tested form may be a part): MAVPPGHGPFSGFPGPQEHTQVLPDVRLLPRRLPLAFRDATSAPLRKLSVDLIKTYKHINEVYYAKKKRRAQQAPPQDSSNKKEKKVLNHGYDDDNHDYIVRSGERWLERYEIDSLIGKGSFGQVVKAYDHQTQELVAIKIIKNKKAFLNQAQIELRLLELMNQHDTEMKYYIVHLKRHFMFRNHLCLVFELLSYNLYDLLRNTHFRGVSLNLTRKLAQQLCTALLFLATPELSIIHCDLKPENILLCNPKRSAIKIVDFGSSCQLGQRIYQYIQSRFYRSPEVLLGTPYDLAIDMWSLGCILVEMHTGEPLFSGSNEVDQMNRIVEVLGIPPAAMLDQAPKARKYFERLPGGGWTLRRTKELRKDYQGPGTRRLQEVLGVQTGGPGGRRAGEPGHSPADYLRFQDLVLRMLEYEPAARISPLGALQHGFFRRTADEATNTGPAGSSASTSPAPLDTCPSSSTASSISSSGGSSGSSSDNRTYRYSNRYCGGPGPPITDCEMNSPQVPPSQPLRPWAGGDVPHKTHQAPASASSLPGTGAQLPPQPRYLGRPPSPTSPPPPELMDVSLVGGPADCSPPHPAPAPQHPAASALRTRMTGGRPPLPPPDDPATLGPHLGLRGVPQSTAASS

[21] = target: CDK9/cyclin T1 (Homo sapiens, UniProt P50750); experiment: Inhibition of recombinant full length His-tagged human CDK9/CyclinT1 expressed in baculovirus expression system
[22] = target: BDNF/NT-3 growth factors receptor (Homo sapiens) (UniProt Q16620); experiment: Binding affinity to wild-type human partial length TRKB (Q547 to G838 residues) expressed in mammalian expression system assessed as remaining unbound target protein level at 1000 nM by Kinomescan method relative to control

Which half-life [1] does the source give for COCCN[C@H]1CC[C@H](Nc2cc(-c3csc(NCC4(C#N)CCOCC4)n3)c(Cl)cn2)CC1 here?
Its half-life is 13.1 h.

What about the Activity [2] of the same molecule?
Its Activity is 88%.

And the Tmax [3]?
Its Tmax is 4.98 min.

What about the Activity [4] of the same molecule?
The Activity was 100%.

And the GI50 [5]?
The GI50 was 44 nM.

What about the Activity [6] of the same molecule?
The Activity was 100%.

And the Activity [7]?
Its Activity is 92%.

What about the Activity [8] of the same molecule?
Its Activity is 32%.

And the Activity [9]?
The Activity was 100%.

And the Activity [10]?
The Activity was 92%.

And the Activity [11]?
Its Activity is 99%.

What about the Tmax [12] of the same molecule?
The Tmax was 1.33 h.

And the Ratio IC50 [13]?
The Ratio IC50 was over 1000.

And the Activity [14]?
Its Activity is 60%.

And the Activity [15]?
The Activity was 85%.

What about the Activity [16] of the same molecule?
Its Activity is 97%.

And the Activity [17]?
Its Activity is 73%.

What about the Activity [18] of the same molecule?
Its Activity is 78%.

What about the half-life [19] of the same molecule?
Its half-life is 1.55 h.

What about the Activity [20] of the same molecule?
The Activity was 0.35%.

What about the IC50 [21] of the same molecule?
Its IC50 is 1 nM.

What about the Activity [22] of the same molecule?
Its Activity is 79%.
